Source: ChEMBL document CHEMBL1909594, “Synthesis of polyfunctionalized piperidone oxime ethers and their cytotoxicity on HeLa cells” (Bioorg Med Chem Lett, 2011)
pIC50: −log10 of the molar value. Calls of active or inactive are those of the source. The rule behind the calls is not given here.

Legend:
HeLa [1] = assay: cells; format: functional, cell-based; conditions: Homo sapiens, 24 h
HeLa [2] = assay: Induction of apoptosis in human HeLa cells assessed as cytoplasm content release at 25 uM after 24 hrs using Hoechst staining method; format: functional, cell-based; conditions: in the assay text read “by phase contrast microscopy” for “using Hoechst staining method”
Outline: (§1)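 HeLa cells (ATCC) were grown in DMEM with 10% heat-inactivated FBS plus penicillin/streptomycin at 37 °C under 5% CO₂. Cells at 1 × 10⁵/well were exposed to compound for 24 h. Morphology changes were then examined by phase-contrast light microscopy against untreated cells.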

HeLa [3] = assay: Induction of apoptosis in human HeLa cells assessed as fragmentation of nucleus at 25 uM after 24 hrs using Hoechst staining method; format: functional, cell-based
Outline: (§2)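 HeLa cells at 1 × 10⁴ cells/well in 96-well plates, in three replicates, were treated and incubated overnight at 37 °C. Cells were washed twice with PBS and fixed in 4% paraformaldehyde in PBS for one day. They were stained with 1 µg/mL Hoechst 33342 for 20 min at room temperature. Nuclei were imaged by fluorescence microscopy at 360/470 nm excitation/emission.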

HeLa [4] = assay: Induction of apoptosis in human HeLa cells assessed as chromosomal condensation at 25 uM after 24 hrs using Hoechst staining method; format: functional, cell-based
Outline: as §2

HeLa [5] = assay: Induction of apoptosis in human HeLa cells assessed as cell membrane rupture at 25 uM after 24 hrs using Hoechst staining method; format: functional, cell-based; conditions: in the assay text read “by phase contrast microscopy” for “using Hoechst staining method”
Outline: as §1

HeLa [6] = assay: Induction of apoptosis in human HeLa cells assessed as chromosomal fragmentation at 25 uM after 24 hrs using Hoechst staining method; format: functional, cell-based
Outline: as §2

HeLa [7] = assay: Ratio of camptothecin IC50 to compound IC50 for human HeLa cells; format: functional
HeLa [8] = assay: Induction of apoptosis in human HeLa cells assessed as blebbing of cellular membrane at 25 uM after 24 hrs using Hoechst staining method; format: functional, cell-based; conditions: in the assay text read “by phase contrast microscopy” for “using Hoechst staining method”
Outline: as §1

HeLa [9] = assay: Induction of apoptosis in human HeLa cells assessed as deformed nucleus/cytoplasm consistency at 25 uM after 24 hrs using Hoechst staining method; format: functional, cell-based
Outline: as §2

HeLa [10] = assay: Induction of apoptosis in human HeLa cells assessed as formation of apoptotic bodies at 25 uM after 24 hrs using Hoechst staining method; format: functional, cell-based
Outline: as §2

HeLa [11] = assay: Induction of apoptosis in human HeLa cells assessed as margination of chromation into horseshoe shaped structure at 25 uM after 24 hrs using Hoechst staining method; format: functional, cell-based
Outline: as §2

Structure (SMILES) | pIC50 (HeLa [1]) | also measured
CO/N=C1\C[C@@H](c2ccc(F)cc2)N[C@@H](c2ccc(F)cc2)[C@@H]1C | 4.31 | –
CO/N=C1\C[C@@H](c2ccc(OC)cc2)N[C@@H](c2ccc(OC)cc2)[C@@H]1C | 3.81 | –
CO/N=C1/[C@@H](C)[C@H](c2cccc(F)c2)N[C@H](c2cccc(F)c2)[C@H]1C | 4.42 | –
CO/N=C1/[C@@H](C)[C@H](c2ccc(C)cc2)N[C@H](c2ccc(C)cc2)[C@H]1C | 4.26 | –
CO/N=C1/[C@@H](C)[C@H](c2ccc(C(C)C)cc2)N[C@H](c2ccc(C(C)C)cc2)[C@H]1C | 4.29 | –
CO/N=C1/[C@@H](C)[C@H](c2ccc(OC)cc2)N[C@H](c2ccc(OC)cc2)[C@H]1C | 4.03 | –
CCOc1ccc([C@H]2N[C@@H](c3ccc(OCC)cc3)[C@H](C)/C(=N/OC)[C@@H]2C)cc1 | 4.01 | –
CO/N=C1\C[C@@H](c2ccc(Cl)cc2)N(C)[C@@H](c2ccc(Cl)cc2)[C@@H]1C | 4.44 | –
CO/N=C1\C[C@@H](c2ccc(F)cc2)N(C)[C@@H](c2ccc(F)cc2)[C@@H]1C | 4.39 | –
CO/N=C1\C[C@@H](c2ccc(C)cc2)N(C)[C@@H](c2ccc(C)cc2)[C@@H]1C | 4.32 | –
CO/N=C1\C[C@@H](c2ccc(OC)cc2)N(C)[C@@H](c2ccc(OC)cc2)[C@@H]1C | 4.09 | –
CC[C@@]1(O)C(=O)OCc2c1cc1n(c2=O)Cc2cc3ccccc3nc2-1 [CAMPTOTHECIN] | 5.05 | –
COc1cc([C@@H]2c3cc4c(cc3[C@@H](O[C@@H]3O[C@@H]5CO[C@@H](C)O[C@H]5[C@H](O)[C@H]3O)[C@H]3COC(=O)[C@H]23)OCO4)cc(OC)c1O [ETOPOSIDE] | 4.63 | –

Further lines, with some results ahead:

pIC50 (HeLa [1]) | Structure (SMILES) | also measured
4.42 | CO/N=C1\C[C@@H](c2cccc(F)c2)N[C@@H](c2cccc(F)c2)[C@@H]1C | –
4.09 | CO/N=C1\C[C@@H](c2ccc(C)cc2)N[C@@H](c2ccc(C)cc2)[C@@H]1C | –
4.24 | CC[C@@H]1/C(=N/OC)C[C@@H](c2ccccc2)N[C@H]1c1ccccc1 | –
4.31 | CO/N=C1\C[C@@H](c2ccccc2)N[C@@H](c2ccccc2)[C@@H]1C(C)C | –
4.38 | CC[C@@H]1/C(=N/OC)C[C@@H](c2ccccc2)N(C)[C@H]1c1ccccc1 | –
3.92 | CO/N=C1\C[C@@H](c2ccccc2)N[C@@H](c2ccccc2)C1 (relative stereo) | –
3.95 | CO/N=C1\C[C@@H](c2ccccc2)N[C@@H](c2ccccc2)[C@@H]1C (relative stereo) | –
4.60 | CO/N=C1\C[C@@H](c2ccc(Br)cc2)N[C@@H](c2ccc(Br)cc2)[C@@H]1C (relative stereo) | Activity (HeLa [2]): Active; Activity (HeLa [3]): Active; Activity (HeLa [4]): Active; Activity (HeLa [5]): Active; Activity (HeLa [6]): Active; Ratio IC50 (HeLa [7]): 3; Activity (HeLa [8]): Active; Activity (HeLa [9]): Active; Activity (HeLa [10]): Active; Activity (HeLa [11]): Active
4.31 | CO/N=C1\C[C@@H](c2ccc(Cl)cc2)N[C@@H](c2ccc(Cl)cc2)[C@@H]1C (relative stereo) | –
